In data set [1] the test system is Escherichia coli Top10 vector control (no β-lactamase). Kind of data set: MIC by broth dilution, E. coli vector control. The data set is classed as cell-based. For orientation: Broth dilution looks for growth in wells or tubes with falling amounts of substance.
For data set [2], the system named is Escherichia coli expressing KPC-2. Kind of data set: MIC by broth dilution, E. coli expressing KPC-2. The data set is classed as cell-based.
Data set [3] has as its system Escherichia coli expressing KPC-44. Kind of data set: MIC by broth dilution, E. coli expressing KPC-44. The class given is cell-based. The settings on record: for fold lower MIC than WT KPC-2: E. coli expressing KPC-44 vs KPC-2; for MIC: Escherichia coli.
The target of data set [4] is T1, KPC-44 (Klebsiella pneumoniae, UniProt Q9F663, DUP260-274). The class given is biochemical. To be noted: for kcat / Km: substrate hydrolysis by KPC-44, 30 °C; for kcat: 50 mM sodium phosphate pH 7; for Km: pH 7; for fold lower kcat than KPC-2 / fold lower kcat/KM than KPC-2: KPC-44 vs KPC-2.
Data set [5] addresses T1, KPC-44. In words: Decarbamylation/deborylation rate. The class given is biochemical. The settings on record: for k-2: KPC-44, jump dilution, 30 °C. The procedure, abridged: (§1)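 It was then diluted 100-fold into the same buffer and added to 200 μM nitrocefin at 1:10. Recovery of activity was followed continuously at A482, 30 °C. Vaborbactam deborylation was run the same way.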

Data set [6] deals with T2, KPC-2 (Klebsiella pneumoniae, UniProt Q9F663). Kind of data set: Decarbamylation/deborylation rate. The class given is biochemical. To be noted: jump dilution, 30 °C. An outline of the steps: as §1
The target of data set [7] is T1, KPC-44. Kind of data set: Inhibition of nitrocefin hydrolysis. The data set is classed as biochemical.
Data set [8] concerns the target T2, KPC-2. In words: Steady-state kinetics of β-lactam hydrolysis by KPC-2. To be noted: substrate hydrolysis by KPC-2; 30 °C, 50 mM sodium phosphate pH 7.
Data set [9] deals with T2, KPC-2. In words: Inhibition of nitrocefin hydrolysis. The class given is biochemical.
Data set [10] deals with C[C@@H](O)[C@H]1C(=O)N2C(C(=O)O)=C(SCCN=CN)C[C@H]12. Kind of data set: purified protein, by the assay type. The settings on record: other: substrate hydrolysis by KPC-2, 30 °C, pH 7.
Data set [11] relates to CC(C)(O/N=C(\C(=O)N[C@@H]1C(=O)N2C(C(=O)[O-])=C(C[n+]3ccccc3)CS[C@H]12)c1csc(N)n1)C(=O)O. Kind of data set: purified protein, by the assay type. To be noted: other: substrate hydrolysis by KPC-2, 30 °C, pH 7.
Data set [12] deals with C[C@@H](O)[C@H]1C(=O)N2C(C(=O)O)=C(S[C@@H]3CN[C@H](C(=O)N(C)C)C3)[C@H](C)[C@H]12. In words: purified protein, by the assay type. The settings on record: other: substrate hydrolysis by KPC-2, 30 °C, pH 7.

Converted amounts (≈) assume the structure as drawn. Bounds are passed on as bounds.

For the molecule `CC1(C)S[C@@H]2[C@H](NC(=O)[C@H](N)c3ccccc3)C(=O)N2[C@H]1C(=O)O` [Ampicillin], the MIC (commonly the smallest concentration in the dilution series that meets the test's criterion for growth inhibition) in data set [1] was 4 µg/mL (≈ 11.4 µM). Further, the lowest concentration to inhibit growth in data set [2] (MIC) was 128 µg/mL (≈ 366 µM). Moreover, in data set [3], the “fold lower MIC than WT KPC-2” value is on record as 2 fold and the MIC came out at 64 µg/mL (≈ 183 µM). Moreover, on KPC-44 [4], the kcat – broadly, the maximal rate divided by the concentration of active sites – worked out at 126 ± 5 s⁻¹ and the Km – broadly, the concentration of substrate that gives half-maximal velocity – was 232 ± 22 µM.
Take `NC(=O)[C@@H]1CC[C@@H]2CN1C(=O)N2OS(=O)(=O)O` [Avibactam]: the k-2 result on KPC-44 [5] is given as “(7.1 ± 0.32) × 10^−5 s^−1”; on KPC-2 [6], “(9.6 ± 0.020) × 10^−5 s^−1”.
As to `CC(C)(O/N=C(\C(=O)N[C@@H]1C(=O)N2C(C(=O)[O-])=C(C[n+]3ccccc3)CS[C@H]12)c1csc(N)n1)C(=O)O` [Ceftazidime], the MIC in [1] was 0.5 µg/mL (≈ 0.915 µM); in data set [2], 2 µg/mL (≈ 3.66 µM); in [3] it was 8 µg/mL (≈ 14.6 µM).
On to `O=C(O)[C@H]1/C(=C/CO)O[C@@H]2CC(=O)N21` [Clavulanate], for which, at KPC-44 [7], the midpoint of inhibition, the IC50, lay at 4800 ± 170 nM.
As for `C[C@@H](O)[C@H]1C(=O)N2C(C(=O)O)=C(SCCN=CN)C[C@H]12` [Imipenem], the minimum inhibitory concentration (MIC) in data set [1] was determined as 0.25 µg/mL (≈ 0.835 µM). The molecule also gave an MIC in data set [2] of 1.5 µg/mL (≈ 5.01 µM). Also, in data set [3], the “fold lower MIC than WT KPC-2” value stood at 2 fold and 0.75 µg/mL (≈ 2.51 µM) was the least that counted as inhibitory (MIC). Further, in [3] (E. coli expressing KPC-44 vs no β-lactamase control), the “fold higher MIC than negative control” value was determined as 3 fold. Also, on KPC-44 [4], the “fold lower kcat than KPC-2” value came to 8 fold, the “fold lower kcat/KM than KPC-2” value was 4 fold, the kcat was determined as 6.4 ± 0.33 s⁻¹ and the Km came out at 57 ± 7.1 µM.
Take `C[C@@H](O)[C@H]1C(=O)N2C(C(=O)O)=C(S[C@@H]3CN[C@H](C(=O)N(C)C)C3)[C@H](C)[C@H]12` [Meropenem]: the MIC in data set [1] amounted to 0.25 µg/mL (≈ 0.652 µM). For the same molecule, the MIC in [2] was determined as 0.375 µg/mL (≈ 0.978 µM). This molecule also yielded a minimal inhibitory concentration (MIC) in data set [3] of 0.25 µg/mL (≈ 0.652 µM). On KPC-44 [4], the “fold lower kcat than KPC-2” value is recorded as 7 fold, the “fold lower kcat/KM than KPC-2” value was 3 fold, the catalytic constant (kcat) is 0.46 ± 0.022 s⁻¹ and the Michaelis constant (Km) turned out to be 7.3 ± 1.4 µM.
As to `O=C(Cc1cccs1)N[C@@H]1C(=O)N2C(C(=O)O)=C(/C=C/c3ccc([N+](=O)[O-])cc3[N+](=O)[O-])CS[C@H]12` [Nitrocefin], at KPC-2 [8], the kcat worked out at 130 ± 2.2 s⁻¹. For the same molecule, at KPC-44 [4], the kcat is 20 ± 0.67 s⁻¹ and the Km was 16 ± 1.4 µM.
With `O=C(O)C[C@@H]1CC[C@H](NC(=O)Cc2cccs2)B(O)O1` [Vaborbactam], the IC50 – broadly, the concentration at which inhibition is half-maximal – against KPC-44 [7] was 220 ± 0.92 nM; against KPC-2 [9] it was 130 ± 5.4 nM. The “fold difference in IC50 (less potent versus KPC-44 compared to KPC-2)” value at KPC-44 [7] (KPC-44 vs KPC-2) is “less than 2 fold”. Also, the figures for the k-2 result on KPC-44 [5] and at KPC-2 [6] were “(2.9 ± 0.047) × 10^−5 s^−1” and “(1.2 ± 0.014) × 10^−5 s^−1”, respectively. Moreover, at KPC-44 [5] (KPC-44 vs KPC-2), the “fold higher k-2 than KPC-2” value is 3 fold.
KPC-2 (Klebsiella pneumoniae): in [10], the Km is 130 ± 33 µM, the kcat turned out to be 50 ± 4.5 s⁻¹ and the kcat/Km (usually the turnover number divided by the Michaelis constant) amounted to 380000 ± 100000 M⁻¹ s⁻¹. For the same molecule, in data set [11], the catalytic constant (kcat) is above 0.8 s⁻¹ and the specificity constant (kcat/Km) came to 1100 ± 66 M⁻¹ s⁻¹. In [12], the Km is 19 ± 2.9 µM, the kcat was determined as 3.3 ± 0.18 s⁻¹ and the catalytic efficiency (kcat/Km) was 170000 ± 28000 M⁻¹ s⁻¹.

Source of the values: publication PMC10716778 (The Journal of Biological Chemistry, 2023).
